Here are results for ten compounds from PMC3266058 (Journal of Medicinal Chemistry, 2011).

Like-named read-outs stand apart in the source and are kept apart here.

One data set has as its system CEM cells. The following applies: read-out: IC50 CEM; parental line; ref 13c; cited from earlier work.
Another data set deals with CEM^Vbl100 cells. Conditions: ref 13c, cited from earlier work.
The subject of data set [1] is six human cancer cell lines (HeLa, A549, HL-60, Jurkat, MCF-7, HT-29). Kind of data set: Antiproliferative activity over the panel of six human cancer cell lines. The following applies: all cell lines. In kind it is cell-based.
Data set [2] has as its system A549 cells. The following applies: read-out: IC50 A549 (Table 3); parental line; ref 13c; cited from earlier work.
For the next data set, the system named is A549-T12 cells. The following applies: ref 13c, cited from earlier work.
Data set [3] has as its system colon 26 murine tumor cell line. Conditions: read-out: cytotoxicity IC50, colon 26; ref 9a; cited from earlier work.
The test system of data set [4] is HeLa cells. Kind of data set: Antiproliferative MTT assay, HeLa. In kind it is cell-based. Conditions: Homo sapiens, 72 h, read-out: IC50 HeLa.
Data set [5] has as its system A549 cells. Kind of data set: Antiproliferative MTT assay, A549. The data set is classed as cell-based. Conditions: Homo sapiens, A549, 72 h, read-out: IC50 A549.
In another data set the test system is HL-60 cells. Description: Antiproliferative MTT assay, HL-60. In kind it is cell-based. Conditions: Homo sapiens, HL-60, 72 h, read-out: IC50 HL-60.
The next data set relates to Jurkat cells. Kind of data set: Antiproliferative MTT assay, Jurkat. The data set is classed as cell-based. The following applies: Homo sapiens, 72 h, read-out: IC50 Jurkat. The method in brief: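 Cells (8 × 10^3 per well in complete medium) settled 18 h at 37 °C, 5% CO2, then medium replaced with fresh medium holding test compound at a range of concentrations (10 mM DMSO stocks; final DMSO ≤0.25%) for 72 h at 37 °C. Viability read by MTT.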

In the next data set the test system is MCF-7 cells. Kind of data set: Antiproliferative MTT assay, MCF-7. The data set is classed as cell-based. Conditions: Homo sapiens, MCF7, 72 h, read-out: IC50 MCF-7. In general terms: Tetrazolium assays rely on reduction of a dye to a coloured formazan, in cell work by metabolically active cells.
For data set [6], the system named is HeLa cells. Description: Flow cytometric cell cycle analysis. In kind it is cell-based, human. Conditions: 24 h. The method in brief:
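Exponentially growing HeLa cells (5 × 10^5), grown in DMEM with 10% FBS and penicillin/streptomycin, were exposed to 15–250 nM test compound for 24 h, with DMSO ≤0.25%. Cells were fixed in ice-cold 70% ethanol, treated with lysis buffer containing RNase A and 0.1% Triton X-100, and stained with propidium iodide. DNA content was measured by flow cytometry. Results are mean ± SEM of three independent experiments.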
For orientation: In flow cytometry, cells or beads pass a laser one at a time.

Data set [7] relates to HeLa cells. Description: Annexin-V/PI apoptosis assay. In kind it is cell-based, human. Conditions: 24 or 48 h, vs control. The method, boiled down:
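HeLa cells grown in DMEM with 10% FBS, penicillin G and streptomycin, then exposed to test compound (10 mM DMSO stocks; final DMSO ≤0.25%). Phosphatidylserine exposure was read by flow cytometry after annexin-V-FITC labelling per kit instructions, with simultaneous PI staining. Excitation was 488 nm, with emission filters at 525 nm (FITC) and 585 nm (PI).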

In data set [8] the test system is HeLa cells. Description: Mitochondrial membrane potential. The following applies: JC-1, 24 or 48 h. In kind it is cell-based, human. The method, boiled down:
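HeLa cells in DMEM with 10% FBS were incubated 24 or 48 h with test compound (final DMSO ≤0.25%), then stained with the cationic dye JC-1 and analysed by flow cytometry. Polarized mitochondria give red aggregate emission (590 nm); depolarized ones give monomer emission (530 nm). Data are mean ± SEM of three independent experiments.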

Data set [9] relates to HeLa cells. Kind of data set: Mitochondrial ROS production. In kind it is cell-based, human. The following applies: HE and H2-DCFDA, 24 or 48 h, vs control cells. The method, boiled down:
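HeLa cells were cultured in DMEM with 10% FBS and antibiotics and exposed to test compound for 24 or 48 h, with final DMSO ≤0.25%. Cells were then stained with hydroethidine or H2-DCFDA, and ROS were measured by flow cytometry. Data are mean ± SEM of three independent experiments.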

A further data set relates to HT-29 xenograft. Kind of data set: In vivo antitumor activity, HT-29 xenograft. On the set-up: species or system BALB/c-nu nude mice. The following applies: 100 mg/kg intraperitoneally, days 0, 2 and 4; end of observation period (day 24). The method, boiled down:
(§1)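 Female BALB/c-nu nude mice, 4 weeks old (15−18 g), kept pathogen-free. HT-29 cells at 1 × 10^7 cells/mL in serum-free RPMI 1640 were injected (0.2 mL) subcutaneously in the back. At ~300 mm3, 18 mice were randomised to vehicle or treatment groups (six per group). Test compound was given in DMSO i.p. at 0.01 mL/g (100 mg/kg) on days 0, 2 and 4. Tumour size (caliper, V = LW²/2) and body weight were recorded at each time point. Results are mean ± SEM; two-sided Student's t test.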

The next data set concerns the target bovine brain tubulin (Bos taurus, UniProt P81947+Q6B856). Description: Inhibition of tubulin polymerization. The data set is classed as biochemical. Conditions: tubulin assembly assay.
Another data set has as its system cyclin B1. Description: Western blot, cyclin B1 in HeLa cells. Conditions: 24 and 48 h. In kind it is cell-based, human. The method, boiled down: (§2)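 HeLa cells were treated with test compound (DMSO ≤0.25%) for the indicated times, then washed twice in ice-cold PBS. They were lysed on ice for 30 min and spun at 15000g, 4 °C, 10 min; protein was measured by BCA. 20 μg was run on 7.5–15% SDS-PAGE and transferred to PVDF. Membranes were blocked overnight at 4 °C, then probed 2 h at room temperature with primary antibodies (total caspase-3, cleaved caspase-9, cyclin B, Bcl-2, Bax, XIAP). Peroxidase secondary was applied for 60 min, with ECL detection and β-actin reprobe as the loading control.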

For a further data set, the system named is caspase-3. Kind of data set: Western blot, caspase-3 in HeLa cells. The data set is classed as cell-based, human. The following applies: 24 or 48 h. The method in brief:
as §2
(A western blot detects proteins with antibodies after separation by electrophoresis.)

For another data set, the system named is caspase-9. Description: Western blot, caspase-9 in HeLa cells. In kind it is cell-based, human. Conditions: 24 or 48 h. The method, boiled down: as §2
In a further data set the test system is XIAP. Description: Western blot, XIAP in HeLa cells. In kind it is cell-based, human. Conditions: 24 or 48 h. The method in brief:
as §2

A further data set has as its system Bcl-2. Description: Western blot, Bcl-2 in HeLa cells. In kind it is cell-based, human. The following applies: after 48 h. The method, boiled down:
as §2

The test system of the next data set is Bax. Description: Western blot, Bax in HeLa cells. The data set is classed as cell-based, human. The method in brief: as §2
Data set [10] is described as follows: Body weight of treated xenograft mice. In kind it is in vivo, BALB/c-nu nude mice. Conditions: 100 mg/kg intraperitoneally, 3 doses; whole treatment period. The method, boiled down: as §1
For another data set, the system named is LoVo cells. The following applies: read-out: IC50 LoVo; parental line; ref 13c; cited from earlier work.
In a further data set the test system is LoVo^Doxo cells. The following applies: ref 13c, cited from earlier work.
The mark [11] stands for this setting: ratio of IC50 in resistant and nonresistant cell lines.

Sequence of bovine brain tubulin (P81947 whole entry): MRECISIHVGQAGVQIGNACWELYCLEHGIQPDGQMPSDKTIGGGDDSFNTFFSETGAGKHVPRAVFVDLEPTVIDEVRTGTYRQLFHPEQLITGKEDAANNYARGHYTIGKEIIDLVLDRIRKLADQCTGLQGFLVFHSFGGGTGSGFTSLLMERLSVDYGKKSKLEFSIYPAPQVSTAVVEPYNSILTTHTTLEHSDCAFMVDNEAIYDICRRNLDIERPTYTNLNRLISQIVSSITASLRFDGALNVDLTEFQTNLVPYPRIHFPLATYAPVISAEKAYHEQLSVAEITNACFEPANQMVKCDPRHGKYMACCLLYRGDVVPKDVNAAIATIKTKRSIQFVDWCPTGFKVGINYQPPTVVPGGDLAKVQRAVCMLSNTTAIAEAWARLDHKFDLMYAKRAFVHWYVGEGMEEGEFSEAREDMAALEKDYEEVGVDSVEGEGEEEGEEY
Sequence of bovine brain tubulin (Q6B856 whole entry): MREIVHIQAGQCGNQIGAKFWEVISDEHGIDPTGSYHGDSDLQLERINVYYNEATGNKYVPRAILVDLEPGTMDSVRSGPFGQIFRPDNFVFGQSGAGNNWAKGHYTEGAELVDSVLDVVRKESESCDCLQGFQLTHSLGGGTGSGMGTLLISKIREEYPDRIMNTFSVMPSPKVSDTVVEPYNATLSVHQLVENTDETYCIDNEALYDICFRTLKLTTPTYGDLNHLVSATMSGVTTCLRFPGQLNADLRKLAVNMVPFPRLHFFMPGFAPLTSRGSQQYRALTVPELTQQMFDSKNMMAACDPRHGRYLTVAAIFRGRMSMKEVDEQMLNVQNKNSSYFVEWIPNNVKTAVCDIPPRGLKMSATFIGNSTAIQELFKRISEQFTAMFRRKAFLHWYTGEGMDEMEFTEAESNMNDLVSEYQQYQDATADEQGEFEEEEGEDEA

As a reminder, the IC50 is the concentration at which inhibition is half-maximal. `CC[C@]1(O)C[C@@H]2CN(CCc3c([nH]c4ccccc34)[C@@](C(=O)OC)(c3cc4c(cc3OC)N(C)[C@H]3[C@@](O)(C(=O)OC)[C@H](OC(C)=O)[C@]5(CC)C=CCN6CC[C@]43[C@@H]65)C2)C1` [vinblastine]: the IC50 in the data set with CEM cells is 4.1 ± 0.2 nM; in the data set on CEM^Vbl100 cells (read-out: IC50 CEMVbl100, vinblastine resistant line), 230 ± 32 nM. In the data set with CEM^Vbl100 cells (setting [11]), the “resistance ratio CEMVbl100/CEM” value is on record as 56.1.
For `CCCCCOc1ccc(-c2nnnn2-c2cc(OC)c(OC)c(OC)c2)cc1` [4p, 1-(3,4,5-Trimethoxyphenyl)-5-(4-(pentyloxy)phenyl)-1H-tetrazole], the “antiproliferative activity” value in data set [1] is “inactive”.
For the compound `CC(=O)O[C@H]1C(=O)[C@@]2(C)[C@H]([C@H](OC(=O)c3ccccc3)[C@]3(O)C[C@H](OC(=O)[C@H](O)[C@@H](NC(=O)c4ccccc4)c4ccccc4)C(C)=C1C3(C)C)[C@]1(OC(C)=O)CO[C@@H]1C[C@@H]2O` [paclitaxel], the IC50 with A549 cells [2] is 7.2 ± 0.1 nM; in the data set with A549-T12 cells (read-out: IC50 A549-T12, paclitaxel resistant line), 75.2 ± 12.5 nM. Besides, in the data set with A549-T12 cells (setting [11]), the “resistance ratio A549-T12/A549” value is 10.4.
Take `COc1ccc(-c2nnnn2-c2cc(OC)c(OC)c(OC)c2)cc1N` [1-(3,4,5-trimethoxyphenyl)-5-(4-methoxy,3-aminophenyl)-1H-tetrazole]: the IC50 in data set [3] is 7.2 nM.
On to `CCCCOc1ccc(-c2nnnn2-c2cc(OC)c(OC)c(OC)c2)cc1` [4o, 5-(4-Butoxyphenyl)-1-(3,4,5-trimethoxyphenyl)-1H-tetrazole], for which the “antiproliferative activity” value in data set [1] was “inactive”.
Turning to `CCOc1ccc(-c2ncnn2-c2cc(OC)c(OC)c(OC)c2)cc1` [3a], the IC50 is 15 ± 4 nM with HeLa cells [4]; 100 ± 20 nM with A549 cells [5]; 20 ± 3 nM with HL-60 cells; 5 ± 0.2 nM in the data set with Jurkat cells; 50 ± 9 nM in the data set with MCF-7 cells.
As to `CCOc1ccc(-n2nnnc2-c2cc(OC)c(OC)c(OC)c2)cc1` [5b, 5-(3,4,5-Trimethoxyphenyl)-1-(4-ethoxyphenyl)-1H-tetrazole], in the data set on HeLa cells [6], the “lowest concentration with a rise in G2/M cells” value is 30 nM. The “annexin-V positive cells” value in the data set with HeLa cells [7] is listed as “induced an accumulation of annexin-V positive cells”. Besides, in the data set on HeLa cells [8], the “cells with depolarized mitochondria” value is “induced a time and concentration-dependent increase in the proportion of cells with depolarized mitochondria”. Also, the “ROS production” value in the data set with HeLa cells [9] is listed as “induced the production of significant amounts of ROS”.
In the case of `COc1ccc(/C=C\c2cc(OC)c(OC)c(OC)c2)cc1O` [compound 1, combretastatin A-4], the IC50 with Jurkat cells came out at 5 ± 0.6 nM. The “reduction in tumor growth vs vehicle” value in the data set on HT-29 xenograft is 43.7%.
With `CCOc1ccc(-c2nnnn2-c2cc(OC)c(OC)c(OC)c2)cc1` [4l, 1-(3,4,5-Trimethoxyphenyl)-5-(4-ethoxyphenyl)-1H-tetrazole], the “fold more potent than 5b in tubulin assembly” value on bovine brain tubulin stood at 2 fold. The “lowest concentration with a rise in G2/M cells” value in the data set on HeLa cells [6] is recorded as 30 nM. The “annexin-V positive cells” value in the data set on HeLa cells [7] was “induced an accumulation of annexin-V positive cells”. Besides, in the data set with HeLa cells [8], the “cells with depolarized mitochondria” value was “induced a time and concentration-dependent increase in the proportion of cells with depolarized mitochondria”. The “ROS production” value in the data set on HeLa cells [9] is listed as “induced the production of significant amounts of ROS”. Further, the “cyclin B1 expression” value with cyclin B1 is reported as “marked increase in cyclin B1 expression”. The “caspase-3 activation” value in the data set with caspase-3 is listed as “activation of caspase-3”. Also, the “caspase-9 activation” value in the data set with caspase-9 is on record as “induced activation of caspase-9”. The “XIAP expression” value in the data set on XIAP is on record as “strongly reduced”. In addition, the “Bcl-2 expression” value in the data set with Bcl-2 is given as “only slightly affected”. In addition, the “Bax expression” value in the data set with Bax is reported as “no effect”. In [10], the “body weight change of treated animals” value was “no significant weight changes”.
Consider `COc1cccc2c1C(=O)c1c(O)c3c(c(O)c1C2=O)C[C@@](O)(C(=O)CO)C[C@@H]3O[C@H]1C[C@H](N)[C@H](O)[C@H](C)O1` [doxorubicin], for which the IC50 in the data set with LoVo cells is 120 ± 30 nM; with LoVo^Doxo cells (read-out: IC50 LoVoDoxo, doxorubicin resistant line), 13200 ± 210 nM. Besides, the “resistance ratio LoVoDoxo/LoVo” value in the data set with LoVo^Doxo cells (setting [11]) is given as 109.6.
